Reference: article PMC8137579 (Cancer research, 2021)
“Also recorded” adds a separate entry of the source. Where two headings read alike, the source gives them in different places.

Assays:
XD456 cell line [1] = experiment: soft agar colony formation assay, XD456; type: cell-based, human
Procedure, shortened: (§1)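 Soft agar format: cells embedded in a 0.45% low-melting agarose top layer over a 0.9% agarose bottom layer. Colonies were stained with 0.1% crystal violet and counted after three weeks. n=3 attached, n=4 soft agar; Student t-test.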

[2] = in vivo pharmacokinetic assessment; design: species or system C57Bl/6 mice; details: mouse
[3] = test system: PDGx XD456 glioma cell line; experiment: PrestoBlue cell viability assay, XD456; type: cell-based, human; details: read-out: IC50 cell viability, 48 hours of treatment
aqueous solubility = type: physicochemical
[4] = test system: cleaved caspase-3 and cleaved PARP; experiment: western blot of apoptosis markers; type: cell-based; details: glioma cell lines; 10 uM for 48 hours
Procedure, shortened: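 Glioma cell lines were given 10 uM test compound or vehicle for 48 h. Cleaved PARP and cleaved caspase-3 were probed by western blot.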

[5] = test system: U251 cells expressing Fluc construct; experiment: split firefly luciferase assay, control reporter; type: cell-based
Procedure, shortened: (§2)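 Stable U251 lines carried doxycycline-inducible HuR-Nluc plus HuR-Cluc (dimer reporter) or full-length Fluc (control reporter), kept under hygromycin B and G418. 30,000–50,000 cells/well were induced with doxycycline 0.75 ug/ml for 48 h, then given test compound or vehicle for 6 h. Luminescence was read with D-luciferin substrate.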

LN229 glioma cell line [6] = experiment: cell cycle analysis; type: cell-based; details: 10 uM for 18 hours
U251 glioma cell line [7] = experiment: PrestoBlue cell viability assay, U251; type: cell-based
Procedure, shortened: (§3)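 PrestoBlue viability read-out after 48 h exposure to the test compound. U251 and LN229 were grown in DMEM/F12 with 10% FBS, 2 mM L-glutamine and 100 U/ml penicillin/streptomycin. Data were normalised to vehicle-treated cells, and dose-response curves were fitted with the Boltzmann equation to give IC50; n=5 per cell line.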

U251 cell line [8] = experiment: attached cell colony formation assay, U251; type: cell-based
U251 glioma cell line [9] = experiment: cell cycle analysis; type: cell-based; details: 10 uM for 18 hours
[10] = test system: PDGx XD456 glioma cell line; experiment: cell cycle analysis; type: cell-based, human; details: 10 uM for 18 hours
[11] = test system: PDGx XD456 intracranial glioma; experiment: in vivo mouse intracranial glioma model; design: species or system athymic nude mice; details: 15 mg/kg, twice a day for three weeks, intraperitoneal
Procedure, shortened: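 Athymic nude mice bore intracranial PDGx XD456 cells transduced with firefly luciferase and EGFP. After 4.5 days of tumour establishment, mice were randomised to vehicle or test compound, 15 mg/kg ip twice daily for three weeks. Tumour bioluminescence (radiance) was imaged at weeks 2 and 3, with body weight tracked; n=5, Student t-test. Brain slices were checked for EGFP and immunostained for HuR, Bcl2 and Mcl1.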

U251 cell line [12] = experiment: soft agar colony formation assay, U251; type: cell-based
Procedure, shortened: as §1

[13] = target: interaction of the HuR protein with Bcl2 and Mcl1 mRNAs (Homo sapiens, UniProt Q15717); experiment: HuR/mRNA co-immunoprecipitation assay; type: cell-based; details: U251 cells
Sequence of interaction of the HuR protein with Bcl2 and Mcl1 mRNAs (Q15717 2-326 limits assumed): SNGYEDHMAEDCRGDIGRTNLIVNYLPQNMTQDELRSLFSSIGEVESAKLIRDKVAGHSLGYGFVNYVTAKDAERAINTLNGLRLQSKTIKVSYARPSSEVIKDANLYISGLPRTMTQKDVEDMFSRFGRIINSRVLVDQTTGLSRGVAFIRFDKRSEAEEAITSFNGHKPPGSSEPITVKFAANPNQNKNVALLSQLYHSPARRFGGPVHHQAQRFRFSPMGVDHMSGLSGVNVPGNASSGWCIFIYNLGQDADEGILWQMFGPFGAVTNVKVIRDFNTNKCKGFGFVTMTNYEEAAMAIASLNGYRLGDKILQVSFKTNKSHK
Procedure, shortened: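 Run in U251 cells with the RiboCluster Profiler RIP-assay kit and a polyclonal anti-HuR antibody. Co-precipitated Bcl2 and Mcl1 transcripts and 18S RNA were quantified by Taqman with gene-specific probes. Binding was compared with vehicle-treated control.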

primary human astrocytes = experiment: toxicity in primary human astrocytes; type: cell-based
Procedure, shortened: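 Primary human neurons (poly-L-lysine plates) or astrocytes were treated up to 25 uM for 48 h. Cells were fixed in 3.7% paraformaldehyde (pH 7.4) for 13 min, permeabilised with 0.3% Triton X-100 and blocked with 3% BSA/glycine. Staining used anti-cleaved caspase-3 (1:200, overnight 4°C) and Alexa 594 secondary, with DAPI counterstain. Percent positive cells was scored; at least three experiments.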

primary human neurons = experiment: toxicity in primary human neurons; type: cell-based
Bcl2 mRNA = experiment: Taqman quantification of Bcl2 mRNA in glioma cell lines; type: cell-based; details: 10 uM for 24 hours
XD456 cell line [14] = experiment: attached cell colony formation assay, XD456; type: cell-based, human
LN229 glioma cell line [15] = experiment: PrestoBlue cell viability assay, LN229; type: cell-based; details: read-out: IC50 cell viability, 48 hours of treatment
Procedure, shortened: as §3

kinases = experiment: SelectScreen kinase profiling; type: biochemical; details: compared to the parent SRI-41664
Procedure, shortened: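 Done as an outsourced SelectScreen kinase profiling service. 10-point titrations were run against NTRK1, AAK1, IRAK1, PIM1 and cMET kinases.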

[16] = test system: Bcl2 and Mcl1 protein levels; experiment: western blot of Bcl2 and Mcl1 proteins in cytoplasmic fractions; type: cell-based; details: U251 and XD456; 10 uM for 48 hours
Procedure, shortened: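 U251 and PDGx XD456 cells were treated for 48 h with test compound or vehicle. Nuclear and cytoplasmic fractions were separated with NE-PER reagents and verified by lamin A/C (nuclear) and tubulin alpha (cytoplasmic). Bcl2 and Mcl1 were detected by western blot.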

HuR protein = experiment: western blot of HuR protein levels; type: cell-based
Mcl1 mRNA = experiment: Taqman quantification of Mcl1 mRNA in glioma cell lines; type: cell-based; details: for average decrease of Mcl1/18S mRNA ratio: 10 uM for 24 hours
Procedure, shortened: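 Glioma cells (U251, U87, LN229) were exposed to 10 uM test compound or vehicle for 24 h. mRNA was isolated with RNeasy Mini Kit and QIAshredder columns. Bcl2, Mcl1 and 18S transcripts were quantified by Taqman gene-specific probes. Bcl2/18S and Mcl1/18S ratios were compared with vehicle control; three experiments.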

[17] = target: HuR dimerization (HuR-Nluc + HuR-Cluc reporter, U251 cells) (Homo sapiens, UniProt Q15717); experiment: cell-based split firefly luciferase - HuR dimerization assay
Sequence of HuR dimerization (HuR-Nluc + HuR-Cluc reporter, U251 cells) (Q15717 2-326 limits assumed): as above
Procedure, shortened: as §2

CN(c1ccc2ncc(-c3ccc4cn[nH]c4c3)n2n1)C1CCOCC1 [SRI-42127]
number of colonies (XD456 cell line [1]; 3uM): 39±6
number of colonies (XD456 cell line [1]; 10 uM): No significant numbers of colonies were detected
brain-to-plasma concentration ratio [2]: 0.42±0.05
BBB permeability ([2]; in vivo): superior BBB permeability
half-life ([2]; 10 mg/kg by IP): 9.6 min
IC50 [3]: 4000 ± 600 nM
aqueous solubility (aqueous solubility): readily soluble
signs of apoptosis [4]: cleaved caspase-3 and cleaved PARP
half inhibition in the control reporter assay [5]: half inhibitions were not reached
increase of cells in G1 phase compared to control (LN229 glioma cell line [6]): 56±28%
reduction of cells in S phase compared to control (LN229 glioma cell line [6]): 60±3%
IC50 for inhibition of cell viability, after enhancement of HuR-dimer formation by two fold (U251 glioma cell line [7]; U251 with dox-inducible HuR-dimerization reporters, 48 hours): 8000 ± 800 nM
IC50 (U251 glioma cell line [7]; read-out: IC50 cell viability, U251, 48 hours of treatment): 2800 ± 600 nM
IC50 (U251 glioma cell line [7]; read-out: IC50 for inhibition of cell viability, before enhancement of HuR-dimer formation, U251 with dox-inducible HuR-dimerization reporters, 48 hours): 2800 ± 400 nM
number of colonies (U251 cell line [8]; 3uM): 49±28
number of colonies (U251 cell line [8]; 10 uM): No significant numbers of colonies were detected
increase of cells in G1 phase compared to control (U251 glioma cell line [9]): 97±33%
reduction of cells in S phase compared to control (U251 glioma cell line [9]): 65±4%
increase of cells in G1 phase compared to control [10]: 210±40%
reduction of cells in S phase compared to control [10]: 70±3%
tumor progression (tumor reporter luminescence signal) compared to control group [11]: reduction of tumor progression; also recorded: not statistically significant
weight changes compared to the control group [11]: not significant
number of colonies (U251 cell line [12]; 3uM): 90±70
number of colonies (U251 cell line [12]; 10 uM): No significant numbers of colonies were detected
interaction of HuR protein with Bcl2 and Mcl1 mRNAs compared to control [13]: significant reduction
astrocyte cytotoxicity (primary human astrocytes; concentrations below 15 uM): low neuronal and astrocyte cytotoxicity
cleaved caspase-3 activation in astrocytes (primary human astrocytes; up to 15 uM): did not observe significant alterations
decline of cellular metabolism of neurons (primary human neurons; 25 uM for 48 hours): about 44%
neuronal cytotoxicity (primary human neurons; concentrations below 15 uM): low neuronal and astrocyte cytotoxicity
cell numbers and cell sprouting of neurons (primary human neurons; up to 15 uM for 48 hours): remained unchanged
morphological changes of neurons (primary human neurons; up to 15 uM for 48 hours): no morphological changes
cleaved caspase-3 immunostaining in neurons (primary human neurons; up to 15 uM, 48 hours): no significant alterations
average decrease of Bcl2/18S mRNA ratio (Bcl2 mRNA; LN229): 95±2%
average decrease of Bcl2/18S mRNA ratio (Bcl2 mRNA; U87): 95±2%
average decrease of Bcl2/18S mRNA ratio (Bcl2 mRNA; U251): 96±2%
average decrease of Bcl2/18S mRNA ratio (Bcl2 mRNA; XD456): 96±2%
number of colonies (XD456 cell line [14]; 3uM): 34±12
number of colonies (XD456 cell line [14]; 10 uM): No significant numbers of colonies were detected
IC50 (LN229 glioma cell line [15]): 3200 ± 600 nM
kinase inhibition potential (kinases): reduced kinase inhibition potential
Bcl2 and Mcl1 protein levels in cytoplasmic fractions compared to control [16]: dramatic reduction
total HuR protein levels (HuR protein; 3 uM and 10 uM, 8–12 hours of treatment): did not alter
HuR cytoplasmic levels versus control (HuR protein; prolonged treatment): decrease
average decrease of Mcl1/18S mRNA ratio (Mcl1 mRNA; LN229): 87±8%
average decrease of Mcl1/18S mRNA ratio (Mcl1 mRNA; U87): 86±7%
average decrease of Mcl1/18S mRNA ratio (Mcl1 mRNA; U251): 95±3%
average decrease of Mcl1/18S mRNA ratio (Mcl1 mRNA; XD456): 90±9%
reduction in Mcl1 mRNA compared to control (Mcl1 mRNA; range over U251, U87, LN229, XD456, 10 uM, 24 h): 87–95%
maximum inhibition of HuR dimerization ([17]; 6 hours of cell treatment): 90±1%
IC50 for inhibition of HuR dimerization, after increase in HuR dimerization by two fold ([17]; U251 with dox-inducible HuR-dimerization reporters, 6 hours): 1900 ± 100 nM
HuR inhibition potential in the presence of kinase inhibitors ([17]; all evaluated kinase inhibitors): retained its HuR inhibition potential
IC50 ([17]; read-out: IC50 for inhibition of HuR dimerization, before increase in HuR dimerization, U251 with dox-inducible HuR-dimerization reporters, 6 hours): 1200 ± 100 nM
IC50 ([17]; read-out: IC50 of inhibition of HuR dimerization, U251 cells co-expressing HuR-Nluc and HuR-Cluc, 6 hours of treatment): 1200 ± 200 nM
